What was measured:
[1] = target: Adenosine receptors; A2b & A3 (Homo sapiens) (UniProt P29275+P0DMS8); test: Ratio of binding affinity of human A2B receptor to that of human A3 receptor; type: protein assay
Outline: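 Ki ratio, n=3-6, 6–8 concentrations. A2B in HEK-293 membranes (20 μg): 40 nM [3H]DPCPX, 50 mM Tris HCl, 10 mM MgCl2, 1 mM EDTA, 0.1 mM benzamidine pH 7.4, 2 IU/mL adenosine deaminase, 60 min at 25 °C, nonspecific with 100 μM NECA. A3 in CHO membranes (50 μg): 1 nM [3H]MRE3008-F20, 120 min at 4 °C.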

[2] = target: Adenosine receptors; A1 & A3 (Homo sapiens) (UniProt P30542+P0DMS8); test: Ratio of binding affinity of human A1 receptor to that of human A3 receptor; type: protein assay
Outline: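 Ki ratio from displacement in CHO membranes, 6–8 concentrations, n=3-6, filtration counting. A1: 1 nM [3H]DPCPX, 50 μg protein, 120 min at 25 °C, nonspecific with 10 μM CHA. A3: 1 nM [3H]MRE3008-F20, 50 μg protein, Tris/10 mM MgCl2 pH 7.4, 120 min at 4 °C, nonspecific with 1 μM MRE3008-F20.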

[3] = target: T1, Adenosine receptor A2b (Homo sapiens, UniProt P29275); test: Displacement of [3H]DPCPX from Adenosine A2b receptor expressed in […]; range 183-278; type: cell-based
T1 sequence (P29275 whole entry): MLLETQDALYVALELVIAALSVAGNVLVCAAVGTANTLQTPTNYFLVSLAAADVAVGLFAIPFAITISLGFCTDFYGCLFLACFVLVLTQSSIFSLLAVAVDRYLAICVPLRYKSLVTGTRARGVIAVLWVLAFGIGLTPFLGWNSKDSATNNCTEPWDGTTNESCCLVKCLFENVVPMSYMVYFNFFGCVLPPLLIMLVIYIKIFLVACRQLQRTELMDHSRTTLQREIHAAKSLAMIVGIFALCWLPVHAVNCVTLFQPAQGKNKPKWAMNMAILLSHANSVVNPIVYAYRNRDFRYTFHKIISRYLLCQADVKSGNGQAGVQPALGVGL

[4] = target: T2, Adenosine receptor A3 (Homo sapiens, UniProt P0DMS8); test: Displacement of [3H]MRE3008-F20 from human adenosine A3 receptor expressed in CHO cells; range 51-70; type: cell-based
T2 sequence (P0DMS8 whole entry): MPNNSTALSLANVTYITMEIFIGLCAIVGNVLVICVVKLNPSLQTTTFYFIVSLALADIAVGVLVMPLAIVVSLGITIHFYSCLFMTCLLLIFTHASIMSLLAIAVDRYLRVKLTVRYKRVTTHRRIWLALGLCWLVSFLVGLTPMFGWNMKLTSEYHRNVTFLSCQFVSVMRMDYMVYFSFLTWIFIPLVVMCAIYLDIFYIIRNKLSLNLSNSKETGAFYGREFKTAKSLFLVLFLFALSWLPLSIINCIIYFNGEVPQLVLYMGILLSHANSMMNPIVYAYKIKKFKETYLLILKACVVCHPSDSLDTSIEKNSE

[5] = target: T3, Adenosine receptor A3 (Homo sapiens) (UniProt P0DMS8); test: Percentage of blockade by 1 uM of the inhibition by 100 nM IB-MECA-inhibited cAMP accumulation in CHO cells expressing human adenosine A3 receptor.; type: functional, cell-based
T3 sequence (whole entry): T2 sequence (P0DMS8 whole entry)
Outline: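 CHO cells stably expressing human A3 receptor; membranes in 50 mM Tris HCl, 10 mM MgCl2, 1 mM EDTA pH 7.4 with 5 μM GTP, 0.5 mM […] and 2.0 IU/mL adenosine deaminase. Preincubated 10 min at 37 °C, then IB-MECA (100 nM) and/or antagonist with 1 mM ATP and 10 μM forskolin for 10 min. Boiled 2 min. cAMP read by [3H]cAMP competition with adrenal binding protein.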

[6] = target: T2, Adenosine receptor A3; test: Displacement of [3H]MRE3008-F20 from human adenosine A3 receptor expressed in CHO cells; range 1061-1245; type: cell-based
[7] = target: T4, Adenosine receptor A2a (Homo sapiens, UniProt P29274); test: Displacement of [3H]-SCH- 58261 from human adenosine A2A receptor expressed in CHO cells; range 36-55; type: cell-based
Outline: (§1)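 Membranes from CHO cells stably expressing human A2A receptor, grown in DMEM/F12 without nucleosides, resuspended in 50 mM Tris HCl, 10 mM MgCl2, pH 7.4; 50 μg protein/assay. Competition with [3H]SCH 58261 at 6–8 or more compound concentrations, 60 min at 25 °C; nonspecific binding with 50 μM NECA. Filtration on GF/B filters, scintillation counting; n=3-6.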

[8] = target: T5, Adenosine receptor A1 (Homo sapiens, UniProt P30542); test: Displacement of [3H]DPCPX from human adenosine A1 receptor expressed in CHO cells; range 134-229; type: cell-based
T5 sequence (P30542 whole entry): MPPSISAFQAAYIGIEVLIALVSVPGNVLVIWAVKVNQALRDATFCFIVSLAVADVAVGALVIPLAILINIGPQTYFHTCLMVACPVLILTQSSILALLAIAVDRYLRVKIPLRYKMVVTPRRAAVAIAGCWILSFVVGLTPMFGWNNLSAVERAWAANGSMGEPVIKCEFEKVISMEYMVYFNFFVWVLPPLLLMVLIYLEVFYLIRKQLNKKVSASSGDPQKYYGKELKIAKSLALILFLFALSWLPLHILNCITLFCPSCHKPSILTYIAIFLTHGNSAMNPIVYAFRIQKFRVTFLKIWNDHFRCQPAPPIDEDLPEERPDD

[9] = target: T1, Adenosine receptor A2b; test: Displacement of [3H]DPCPX from Adenosine A2b receptor expressed in CHO cells; range 343-468; type: cell-based; conditions: in the assay text read “HEK-293 cells” for “CHO cells”
Outline: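 Human recombinant A2B receptor was expressed in HEK-293 cell membranes (20 μg protein). Incubated with 40 nM [3H]DPCPX in 50 mM Tris HCl, 10 mM MgCl2, 1 mM EDTA, 0.1 mM benzamidine, pH 7.4, with 2 IU/mL adenosine deaminase, at least 6–8 test concentrations, 60 min, 25 °C. Nonspecific binding was taken with 100 μM NECA; n=3-6.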

[10] = target: T1, Adenosine receptor A2b; test: Displacement of [3H]DPCPX from Adenosine A2b receptor expressed in […]; range 1681-1961; type: cell-based
[11] = target: T5, Adenosine receptor A1; test: Displacement of [3H]DPCPX from human adenosine A1 receptor expressed in CHO cells; range 327-462; type: cell-based
[12] = target: T4, Adenosine receptor A2a; test: Displacement of [3H]-SCH- 58261 from human adenosine A2A receptor expressed in CHO cells; range 3420-3788; type: cell-based
[13] = target: T2, Adenosine receptor A3; test: biochemical
[14] = target: T2, Adenosine receptor A3; test: Displacement of [3H]MRE3008-F20 from human adenosine A3 receptor expressed in CHO cells; range 34-76; type: cell-based
[15] = target: T5, Adenosine receptor A1; test: Displacement of [3H]DPCPX from human adenosine A1 receptor expressed in CHO cells; range 2894-3460; type: cell-based
[16] = target: T4, Adenosine receptor A2a; test: Displacement of [3H]-SCH- 58261 from human adenosine A2A receptor expressed in CHO cells; type: cell-based
[17] = target: T1, Adenosine receptor A2b; test: Displacement of [3H]DPCPX from Adenosine A2b receptor expressed in CHO cells; type: cell-based
[18] = target: T5, Adenosine receptor A1; test: Displacement of [3H]DPCPX from human adenosine A1 receptor expressed in CHO cells; range 123-160; type: cell-based
[19] = target: T4, Adenosine receptor A2a; test: Displacement of [3H]-SCH- 58261 from human adenosine A2A receptor expressed in CHO cells; range 17-24; type: cell-based
Outline: (§2)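 CHO membranes expressing human A2A receptor (50 μg protein) in 50 mM Tris HCl, 10 mM MgCl2, pH 7.4, competed against [3H]SCH 58261. At least 6–8 test concentrations were used, with 60 min incubation at 25 °C. Nonspecific binding defined by 50 μM NECA; n=3-6.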

[20] = target: T1, Adenosine receptor A2b; test: Displacement of [3H]DPCPX from Adenosine A2b receptor expressed in HEK-293 cells; range 44-58
[21] = target: T2, Adenosine receptor A3; test: biochemical; remark: listed apart in the source
[22] = target: T5, Adenosine receptor A1; test: Displacement of [3H]DPCPX from human adenosine A1 receptor expressed in CHO cells; range 11-17; type: cell-based
[23] = target: T1, Adenosine receptor A2b; test: Displacement of [3H]DPCPX from Adenosine A2b receptor expressed in HEK-293 cells; range 40-69
[24] = target: T4, Adenosine receptor A2a; test: Displacement of [3H]-SCH- 58261 from human adenosine A2A receptor expressed in CHO cells; range 1.4-2.1; type: cell-based; outline: as §2
[25] = target: T2, Adenosine receptor A3; test: biochemical; remark: listed apart in the source
[26] = target: T2, Adenosine receptor A3; test: biochemical; remark: listed apart in the source
[27] = target: T1, Adenosine receptor A2b; test: Displacement of [3H]DPCPX from Adenosine A2b receptor expressed in […]; range 226-301; type: cell-based
[28] = target: T4, Adenosine receptor A2a; test: Displacement of [3H]-SCH- 58261 from human adenosine A2A receptor expressed in CHO cells; range 1220-1590; type: cell-based
[29] = target: T5, Adenosine receptor A1; test: Displacement of [3H]DPCPX from human adenosine A1 receptor expressed in CHO cells; range 928-1297; type: cell-based
[30] = target: T3, Adenosine receptor A3 (Homo sapiens); conditions: CHO, 1 uM
[31] = target: T2, Adenosine receptor A3; test: Inhibition of cAMP accumulation in CHO cells expressing human adenosine A3 receptor; range 1.7-4.2; type: functional, cell-based
[32] = target: T3, Adenosine receptor A3 (Homo sapiens); conditions: CHO, 1 uM; remark: listed apart in the source
[33] = target: T2, Adenosine receptor A3; test: Inhibition of cAMP accumulation in CHO cells expressing human adenosine A3 receptor; range 3.0-6.9; type: functional, cell-based
[34] = target: T5, Adenosine receptor A1; test: Displacement of [3H]-DPCPX from human adenosine A1 receptor expressed in CHO cells; range 213-281; type: cell-based
[35] = target: T1, Adenosine receptor A2b; test: Displacement of [3H]DPCPX from Adenosine A2b receptor expressed in […]; range 56-89; type: cell-based
[36] = target: T4, Adenosine receptor A2a; test: Displacement of [3H]-SCH- 58261 from human adenosine A2A receptor expressed in CHO cells; range 70-130; type: cell-based; outline: as §1
[37] = target: T2, Adenosine receptor A3; test: Displacement of [3H]MRE3008-F20 from human adenosine A3 receptor expressed in CHO cells; range 0.52-0.68; type: cell-based
[38] = target: T2, Adenosine receptor A3; test: Displacement of [3H]MRE3008-F20 from human adenosine A3 receptor expressed in CHO cells; range 2.13-3.62; type: cell-based
[39] = target: T4, Adenosine receptor A2a; test: Displacement of [3H]-SCH- 58261 from human adenosine A2A receptor expressed in CHO cells; range 632-1003; type: cell-based; outline: as §1
[40] = target: T3, Adenosine receptor A3 (Homo sapiens); conditions: CHO, 1 uM; remark: listed apart in the source
[41] = target: T5, Adenosine receptor A1; test: Displacement of [3H]DPCPX from human adenosine A1 receptor expressed in CHO cells; range 885-1163; type: cell-based
[42] = target: T1, Adenosine receptor A2b; test: Displacement of [3H]DPCPX from Adenosine A2b receptor expressed in HEK-293 cells; range 432-469

T4 sequence (P29274 whole entry): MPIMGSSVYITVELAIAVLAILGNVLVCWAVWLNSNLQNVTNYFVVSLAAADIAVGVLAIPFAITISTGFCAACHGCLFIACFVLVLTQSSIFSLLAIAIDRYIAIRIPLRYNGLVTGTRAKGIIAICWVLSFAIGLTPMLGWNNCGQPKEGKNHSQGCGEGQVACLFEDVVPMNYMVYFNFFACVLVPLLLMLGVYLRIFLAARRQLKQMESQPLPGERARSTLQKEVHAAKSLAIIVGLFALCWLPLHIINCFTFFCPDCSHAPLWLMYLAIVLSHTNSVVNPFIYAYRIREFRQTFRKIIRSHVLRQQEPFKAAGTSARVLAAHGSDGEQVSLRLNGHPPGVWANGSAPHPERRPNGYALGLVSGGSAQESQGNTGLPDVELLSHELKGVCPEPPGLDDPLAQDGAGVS

O=C(Nc1cccc(Cl)c1)Nc1nc2nn(CCCc3ccccc3)cc2c2nc(-c3ccco3)nn12
Ratio [1]: 3.7
Ratio [2]: 25
Ki [3]: 226 nM
Ki [4]: 60 nM
inhibition [5]: 39%

CC(C)(C)n1cc2c(nc(N)n3nc(-c4ccco4)nc23)n1
Ki [6]: 1150 nM
Ratio [1]: 0.35
Ratio [2]: 0.15
Ki [7]: 45 nM
Ki [8]: 175 nM
inhibition [5]: 9%
Ki [9]: 400 nM

O=C(Nc1cccc(Cl)c1)Nc1nc2nn(CCc3cc(Br)c(Br)cc3Br)cc2c2nc(-c3ccco3)nn12
Ratio [1]: 26
Ratio [2]: 5.5
Ki [10]: 1820 nM
Ki [11]: 389 nM
Ki [12]: 3600 nM
inhibition [5]: 32%
Ki [13]: 71 nM

O=C(Nc1cccc(Cl)c1)Nc1nc2nn(CCc3cccc4ccccc34)cc2c2nc(-c3ccco3)nn12
Ki [14]: 51 nM
Ratio [1]: > 196
Ratio [2]: 62
Ki [15]: 3160 nM
Ki [16]: > 10000 nM
Ki [17]: > 10000 nM
inhibition [5]: 40%

Nc1nc2n[nH]cc2c2nc(-c3ccco3)nn12
Ki [18]: 140 nM
Ki [19]: 20 nM
Ki [20]: 51 nM
Ratio [1]: 0.15
Ratio [2]: 0.4
Ki [21]: 348 nM
inhibition [5]: 24%

CCCCn1cc2c(nc(N)n3nc(-c4ccco4)nc23)n1
Ki [22]: 14 nM
Ki [23]: 53 nM
Ratio [1]: 0.09
Ratio [2]: 0.02
Ki [24]: 1.6 nM
Ki [25]: 600 nM
inhibition [5]: 15%

COc1ccc(NC(=O)Nc2nc3nn(C)cc3c3nc(-c4ccco4)nn23)cc1
Ki [26]: 0.2 nM
Ki [27]: 261 nM
Ratio [1]: 1300
Ratio [2]: 5480
Ki [28]: 1390 nM
Ki [29]: 1100 nM
inhibition [30]: 94%
IC50 [31]: 2.7 nM

CCCCn1cc2c(nc(NC(=O)Nc3cccc(Cl)c3)n3nc(-c4ccco4)nc23)n1
inhibition [32]: 85%
Ratio [1]: 116
Ratio [2]: 408
IC50 [33]: 4.5 nM
Ki [34]: 245 nM
Ki [35]: 70 nM
Ki [36]: 95 nM
Ki [37]: 0.6 nM

CC(C)(C)n1cc2c(nc(NC(=O)Nc3cccc(Cl)c3)n3nc(-c4ccco4)nc23)n1
Ki [38]: 2.78 nM
Ratio [1]: 162
Ratio [2]: 365
Ki [39]: 796 nM
inhibition [40]: 70%
Ki [41]: 1020 nM
Ki [42]: 450 nM
